CHO parental Ca: ATP-evoked calcium signal inhibitors, parental CHO, primary screen, counter-screen for OX1R antagonist project, cell-based, fluorescence, Fluo-8 calcium dye; actives 0.63% (n = 330,000); inhibition, % at 5.6 µM; parental CHO-K1, ATP-induced calcium, Fluo-8 fluorescence;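 active = inhibition above that plate's mean sample inhibition plus 3 SD, cut at about 26% in these data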;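 also: 0% = ATP-challenged DMSO wells and 100% = DMSO wells without ATP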
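Test system: parental CHO cells; detection: calcium-sensitive Fluo-8 fluorescence; evaluation: percent inhibition of calcium signal; also added: ATP as calcium-mobilizing challenge; repeats: one well per compound; control set: ATP-challenged DMSO wells low, unchallenged DMSO wells high; compound: single nominal dose of 5.6 µM per compound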
M1 ag parental: counter-screen for M1 agonists: effect in parental CHO-K1 cells; Fluo-8 calcium fluorescence; scaled to maximal ATP response, vehicle zero; activation, % at 3 µM; actives 0.48% (n = 360,000); in the data active = activation above about 15%;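 also: untransfected CHO-K1 host cells lacking M1 receptor as counterscreen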
CHO-K1 Ca antag: counter-screen for M1 antagonists: effect in parental CHO-K1 cells. actives 0.6% (n = 360,000). inhibition, % at 3 µM. ATP-induced calcium, Fluo-8 fluorescence;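 active = inhibition above a per-plate cutoff, the plate's mean sample inhibition plus 3 SD, cut at about 24% in these data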;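 also: 0% = DMSO plus EC80 ATP and 100% = DMSO alone without ATP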
M1 PAM parental: nonselective calcium activators in parental CHO-K1 cells, primary screen, counter-screen for M1 PAM project, cell-based, Fluo-8 calcium fluorescence, full deck, 1536-well; activation, % at 3 µM; ATP EC20; 0% at ATP EC20, 100% at ATP max; actives 0.02% (n = 360,000);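 active = activation above the run cutoff, the mean activation of all test compounds plus 3 SD, cut at about 40% in these data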;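 also: peak over basal fluorescence ratio in a 140 s read after ATP addition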
OX1R antag-1: antagonists of human orexin 1 receptor (OX1R). Orexin/Hypocretin receptor type 1 (Homo sapiens), O43613. OX1R-expressing cells, FRET antagonist read-out. inhibition, % at 6.6 µM. actives 1.8% (n = 330,000). AID 485270, 2010; in the data active = inhibition mostly above about 38%, no sharp cut-off; inactive = mostly below about 40%;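 also: 0% = agonist challenge alone and 100% = reference antagonist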
Target sequence (O43613 whole entry, looked up): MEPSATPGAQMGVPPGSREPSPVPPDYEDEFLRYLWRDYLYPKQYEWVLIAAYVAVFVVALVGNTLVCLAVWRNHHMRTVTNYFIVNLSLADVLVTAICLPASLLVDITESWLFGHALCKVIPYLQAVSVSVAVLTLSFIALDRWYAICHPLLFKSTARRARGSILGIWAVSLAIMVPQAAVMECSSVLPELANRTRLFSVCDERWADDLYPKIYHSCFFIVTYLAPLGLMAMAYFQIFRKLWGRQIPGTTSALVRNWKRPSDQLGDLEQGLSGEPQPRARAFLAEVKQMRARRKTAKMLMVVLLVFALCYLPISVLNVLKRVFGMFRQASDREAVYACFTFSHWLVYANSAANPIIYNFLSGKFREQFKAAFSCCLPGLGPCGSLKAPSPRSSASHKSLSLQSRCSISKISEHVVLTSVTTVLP
OX1R antag-2: OX1R (HCRTR1) antagonists, primary screen, fluorescence, CHO/OX1R cells, Fluo-8 calcium, orexin A. Orexin/Hypocretin receptor type 1 (Homo sapiens), O43613. Fluo-8 calcium fluorescence. inhibition, % at 5 µM. actives 0.43% (n = 330,000). AID 434989, 2010;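 active = inhibition above its plate's threshold, mean inhibition of all tested compounds on the plate plus 3 SD, cut at about 37% in these data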;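 also: 0% = orexin A challenge wells and 100% = SB-334867-A antagonist wells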
An asterisk follows results filed as active. This is a sample that favours compounds with a hit; in the whole collection about 2.9% have one here.

Results for Cc1ccccc1Cn1nc(C)c(NC(=O)/C=C/c2cnn(C)c2C)c1C ?
CHO parental Ca: -11; M1 ag parental: 0; CHO-K1 Ca antag: -1; M1 PAM parental: 12; OX1R antag-1: 5; OX1R antag-2: -18

How did Cc1cc2c(cc1S(=O)(=O)N1CCN(c3ccccc3)CC1)OCCN2C do in these assays?
CHO parental Ca: 34*; M1 ag parental: 0; CHO-K1 Ca antag: -5; M1 PAM parental: 19; OX1R antag-1: 17; OX1R antag-2: -32

What do the screens show for `Cc1[nH]c2ccccc2c1/C=C/c1cc[n+](C)cc1`?
M1 ag parental: 2; CHO-K1 Ca antag: -6; M1 PAM parental: 19

How did CC(C)(C)c1ccc(OCc2ccc(C(=O)NCc3cccnc3)o2)cc1 do in these assays?
CHO parental Ca: 37*; M1 ag parental: 12; CHO-K1 Ca antag: 8; M1 PAM parental: 7; OX1R antag-1: 8; OX1R antag-2: 20

How did Cc1cc(C)c(O)c(-c2cc(C(=O)Nc3cccnc3)[nH]n2)c1 do in these assays?
CHO parental Ca: 3; M1 ag parental: 5; CHO-K1 Ca antag: -3; M1 PAM parental: -4; OX1R antag-1: 44*; OX1R antag-2: 26

What do the screens show for `CCN1C(=O)[C@H]2[C@@H](c3ccc(-c4ccc(F)cc4)cc3)N[C@@](CC(C)C)(C(=O)OC)[C@H]2C1=O`?
CHO parental Ca: -16; M1 ag parental: 0; CHO-K1 Ca antag: -9; M1 PAM parental: 10; OX1R antag-1: 18; OX1R antag-2: -24

How did COc1ccc(-n2sc3ccccc3c2=O)cc1 do in these assays?
M1 ag parental: 2; CHO-K1 Ca antag: 21; M1 PAM parental: -2

Results for CCCCN1C[C@H](C)[C@@H](CC(=O)Nc2ccccc2)C1=O ?
M1 ag parental: 0; CHO-K1 Ca antag: -9; M1 PAM parental: 13

What do the screens show for `O=c1oc2cc(O)ccc2cc1-c1nc2c(s1)CCc1ccccc1-2`?
CHO parental Ca: 50*; M1 ag parental: 10; CHO-K1 Ca antag: 9; M1 PAM parental: 10; OX1R antag-1: 17; OX1R antag-2: 50*

Results for Cc1ncc(C(O)c2ccc(N(C)C)cc2)n1Cc1ccccc1 (stereo unspecified) ?
M1 ag parental: 6; CHO-K1 Ca antag: 0; M1 PAM parental: 0

What do the screens show for `C=CS(=O)(=O)c1ccc(Oc2ccc(S(=O)(=O)C=C)cc2)cc1`?
CHO parental Ca: 3; M1 ag parental: 15*; CHO-K1 Ca antag: -4; M1 PAM parental: 9; OX1R antag-1: 21; OX1R antag-2: 5

Results for COc1ccc(N2CC(C(=O)NCCc3ccc(Cl)cc3)CC2=O)c(OC)c1 (stereo unspecified) ?
CHO parental Ca: -9; M1 ag parental: -1; CHO-K1 Ca antag: 20; M1 PAM parental: -12; OX1R antag-1: 20; OX1R antag-2: -12

What do the screens show for `Cc1ccc(C)c(SCC(=O)Nc2oc(C)c3c(C)n[nH]c(=O)c23)c1`?
CHO parental Ca: -25; M1 ag parental: 2; CHO-K1 Ca antag: -5; M1 PAM parental: -4; OX1R antag-1: 15; OX1R antag-2: -28

What do the screens show for `CCCCOc1ccc(S(=O)(=O)Nc2cccnc2)cc1`?
CHO parental Ca: 39*; M1 ag parental: 30*; CHO-K1 Ca antag: 6; M1 PAM parental: 2; OX1R antag-1: 15; OX1R antag-2: 7

Results for Cc1ccc(NC(=O)C2(C)CCN2Cc2csc3ccccc23)cc1 (stereo unspecified) ?
M1 ag parental: 0; CHO-K1 Ca antag: -4; M1 PAM parental: 15

Results for CCOc1ccc(-c2cc(C(=O)Nc3ccc4c(c3)OCCO4)c3ccccc3n2)cc1 ?
CHO parental Ca: -21; M1 ag parental: 3; CHO-K1 Ca antag: 30*; M1 PAM parental: 5; OX1R antag-1: 13; OX1R antag-2: -19

Results for S=C(Nc1ccc(Cl)c(Cl)c1)NC1CCCCC1 ?
CHO parental Ca: 38*; M1 ag parental: 23*; CHO-K1 Ca antag: 13; M1 PAM parental: 2; OX1R antag-1: 59*; OX1R antag-2: 24

How did COC(=O)c1c(C)oc2ccc(N(C(=O)c3ccncc3)S(=O)(=O)c3ccc(C)cc3C)cc12 do in these assays?
CHO parental Ca: 38*; M1 ag parental: 14; CHO-K1 Ca antag: 21; M1 PAM parental: -5; OX1R antag-1: 23; OX1R antag-2: 35

What do the screens show for `N#CCCN1CCN(C2=NC(=O)/C(=C\c3cccs3)S2)CC1`?
CHO parental Ca: 11; M1 ag parental: 0; CHO-K1 Ca antag: 3; M1 PAM parental: -2; OX1R antag-1: 42*; OX1R antag-2: -5

Results for O=C(COc1ccc(-n2cnnn2)cc1)Nc1cc(Cl)cc(Cl)c1 ?
M1 ag parental: 0; CHO-K1 Ca antag: -4; M1 PAM parental: -9

Results for CC1(c2ccccc2)NC(=O)N(CC(=O)Nc2ccccc2C(=O)N2CCCCC2)C1=O (stereo unspecified) ?
CHO parental Ca: -3; M1 ag parental: -1; CHO-K1 Ca antag: 9; M1 PAM parental: 6; OX1R antag-1: 18; OX1R antag-2: -11

Results for O=C(NCC1CCCO1)c1cccc2c1C(=O)c1ccc(N3CCC(Cc4ccccc4)CC3)cc1S2(=O)=O (stereo unspecified) ?
CHO parental Ca: 16; M1 ag parental: 17*; CHO-K1 Ca antag: 12; M1 PAM parental: -3; OX1R antag-1: 20; OX1R antag-2: 38

Results for CCCNC(=O)C1(C)CCCN(Cc2ccc(-c3ccccn3)cc2)C1 (stereo unspecified) ?
M1 ag parental: 0; CHO-K1 Ca antag: 9; M1 PAM parental: -13

What do the screens show for `O=C(CSc1nnc(CNC(=O)c2ccc(F)cc2)o1)Nc1nccs1`?
CHO parental Ca: -5; M1 ag parental: 0; CHO-K1 Ca antag: 6; M1 PAM parental: 2; OX1R antag-1: 9; OX1R antag-2: 3

How did O=C(Nc1ccccc1N1CCN(C(=O)c2ccc(Cl)cc2)CC1)c1ccc(Br)cc1 do in these assays?
CHO parental Ca: -33; M1 ag parental: 0; CHO-K1 Ca antag: 27*; M1 PAM parental: -8; OX1R antag-1: 9; OX1R antag-2: -37

Results for O=C(CSc1cn[nH]n1)Nc1ccc(Cl)cc1Cl ?
CHO parental Ca: 7; M1 ag parental: 1; CHO-K1 Ca antag: -6; M1 PAM parental: -9; OX1R antag-1: 30; OX1R antag-2: -14

Screening results (PubChem BioAssay)
